Laboratory results published in ChEMBL document CHEMBL4725451, “Discovery of Tricyclic Xanthines as Agonists of the Cannabinoid-Activated Orphan G-Protein-Coupled Receptor GPR18” (ACS Med Chem Lett, 2020).
The source made the active and inactive calls. No cut-off for these calls is given here.

Experiments:
[1] = target: T1, G-protein coupled receptor 55 (Homo sapiens, UniProt Q9Y2T6); test: Agonist activity at Prolink1-tagged human GPR55 receptor expressed in CHO cells assessed as induction of beta-arrestin recruitment after 90 mins by beta-galactosidase based topcount luminescence analysis; type: cell-based
T1 sequence (Q9Y2T6 whole entry): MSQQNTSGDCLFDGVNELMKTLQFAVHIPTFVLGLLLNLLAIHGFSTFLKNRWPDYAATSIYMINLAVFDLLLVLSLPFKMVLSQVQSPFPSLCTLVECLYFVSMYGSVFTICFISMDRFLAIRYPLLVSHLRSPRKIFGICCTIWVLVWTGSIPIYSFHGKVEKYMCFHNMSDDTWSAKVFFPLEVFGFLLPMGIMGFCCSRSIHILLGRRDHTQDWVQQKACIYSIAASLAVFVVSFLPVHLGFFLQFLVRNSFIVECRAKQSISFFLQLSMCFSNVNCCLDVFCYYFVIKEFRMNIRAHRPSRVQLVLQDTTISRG

[2] = target: T1, G-protein coupled receptor 55; test: Antagonist activity at Prolink1-tagged human GPR55 receptor expressed in CHO cells assessed as inhibition of lysophosphatidylinositol-induced beta arrestin recruitment after 90 mins by beta-galactosidase based topcount luminescence analysis; type: functional, cell-based
[3] = target: T2, N-arachidonyl glycine receptor (Homo sapiens, UniProt Q14330); test: (§1) Agonist activity at Prolink1-tagged human GPR18 receptor expressed in CHO cells assessed as induction of beta-arrestin recruitment after 90 mins by beta-galactosidase based topcount luminescence analysis; type: cell-based
T2 sequence (Q14330 whole entry): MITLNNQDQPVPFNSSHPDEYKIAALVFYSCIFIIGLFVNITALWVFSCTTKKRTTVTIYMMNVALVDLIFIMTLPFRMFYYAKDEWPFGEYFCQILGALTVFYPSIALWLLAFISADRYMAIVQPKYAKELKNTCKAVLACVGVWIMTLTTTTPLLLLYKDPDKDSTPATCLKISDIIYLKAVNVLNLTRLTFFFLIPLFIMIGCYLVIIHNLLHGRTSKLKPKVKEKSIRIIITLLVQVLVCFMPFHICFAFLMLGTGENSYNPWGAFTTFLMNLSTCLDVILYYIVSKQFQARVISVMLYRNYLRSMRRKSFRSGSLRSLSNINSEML

[4] = target: T3, N-arachidonyl glycine receptor (Homo sapiens) (UniProt Q14330); test: Agonist activity at Prolink1-tagged human GPR18 receptor expressed in CHO cells assessed as induction of beta-arrestin recruitment at 10 uM after 90 mins by beta-galactosidase based topcount luminescence analysis relative to control; type: cell-based
T3 sequence (whole entry): T2 sequence (Q14330 whole entry)
In short: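 CHO cells stably expressing human GPR18, β-arrestin enzyme-complementation assay with luminescence read-out. Test compound at 10 μM single concentration; signal normalized to that of 10 μM Δ9-THC.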

[5] = target: T2, N-arachidonyl glycine receptor; test: Antagonist activity at Prolink1-tagged human GPR18 receptor expressed in CHO cells assessed as inhibition of THC-induced beta arrestin recruitment after 90 mins by beta-galactosidase based topcount luminescence analysis; type: functional, cell-based
[6] = target: T1, G-protein coupled receptor 55; test: Agonist activity at Prolink1-tagged human GPR55 receptor expressed in CHO cells assessed as induction of beta-arrestin recruitment at 10 uM after 90 mins by beta-galactosidase based topcount luminescence analysis relative to control; type: cell-based
In short: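 CHO cells stably expressing GPR55, β2-arrestin recruitment detected by enzyme complementation and luminescence. Compounds tested at 10 μM; effect normalized to signal from 1 μM LPI.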

[7] = target: T1, G-protein coupled receptor 55; test: Antagonist activity at Prolink1-tagged human GPR55 receptor expressed in CHO cells assessed as inhibition of lysophosphatidylinositol-induced beta arrestin recruitment at 10 uM after 90 mins by beta-galactosidase based topcount luminescence analysis relative to control; type: functional, cell-based
In short: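 GPR55-expressing CHO cells, β-arrestin complementation luminescence. Percent inhibition by test compound at 10 μM of the response to 1 μM LPI.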

[8] = target: Cannabinoid receptor 1 (Homo sapiens) (UniProt P21554); test: Displacement of [3H]CP55,940 from human CB1 receptor expressed in CHO cell membranes after 2 hrs by liquid scintillation analysis
Cannabinoid receptor 1 (Homo sapiens), sequence (P21554 whole entry): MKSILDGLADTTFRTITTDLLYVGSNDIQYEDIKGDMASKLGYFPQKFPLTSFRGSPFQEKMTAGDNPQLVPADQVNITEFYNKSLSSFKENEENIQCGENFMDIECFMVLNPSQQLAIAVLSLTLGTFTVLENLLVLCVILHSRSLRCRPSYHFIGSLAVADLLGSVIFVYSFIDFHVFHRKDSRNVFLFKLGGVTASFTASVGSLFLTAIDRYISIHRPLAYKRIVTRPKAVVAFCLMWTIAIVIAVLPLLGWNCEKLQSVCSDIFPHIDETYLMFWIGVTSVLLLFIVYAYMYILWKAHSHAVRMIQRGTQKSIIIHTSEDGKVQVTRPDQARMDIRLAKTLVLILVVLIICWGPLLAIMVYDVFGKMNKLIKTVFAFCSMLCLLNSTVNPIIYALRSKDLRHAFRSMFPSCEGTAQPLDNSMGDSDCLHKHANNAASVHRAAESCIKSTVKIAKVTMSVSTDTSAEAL
In short: (§2)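 CB receptor radioligand binding: test compound at 10 μM single concentration, scored for displacement of a CB-specific radioligand and for any increase in bound radioligand.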

[9] = target: Cannabinoid receptor 2 (Homo sapiens) (UniProt P34972); test: Displacement of [3H]CP55,940 from human CB2 receptor expressed in CHO cell membranes after 2 hrs by liquid scintillation analysis; in short: as §2
Cannabinoid receptor 2 (Homo sapiens), sequence (P34972 whole entry): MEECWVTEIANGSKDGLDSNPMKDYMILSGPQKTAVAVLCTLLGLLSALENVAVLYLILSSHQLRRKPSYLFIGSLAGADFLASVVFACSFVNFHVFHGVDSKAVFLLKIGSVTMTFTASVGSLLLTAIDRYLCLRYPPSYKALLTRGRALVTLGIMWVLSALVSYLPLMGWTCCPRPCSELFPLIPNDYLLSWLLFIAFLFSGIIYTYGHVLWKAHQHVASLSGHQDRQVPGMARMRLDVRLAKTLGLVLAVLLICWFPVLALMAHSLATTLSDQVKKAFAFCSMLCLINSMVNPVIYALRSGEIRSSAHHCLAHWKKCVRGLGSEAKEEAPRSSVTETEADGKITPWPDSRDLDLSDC

[10] = target: T3, N-arachidonyl glycine receptor (Homo sapiens); test: as §1, with “recruitment by measuring maximum inhibition of 2-(3-(6-(4-chlorophenoxy)hexyloxy)benzylidene)-6,7-dihydro-2H-imidazo[2,1-b][1,3]thiazin-3(5H)-one at 1 uM” for “recruitment”; type: cell-based; settings: filed as agonist
In short: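 Human GPR18 stably expressed in CHO cells, β-arrestin enzyme complementation. Antagonist concentration-inhibition curves run against a fixed 1 μM agonist stimulus. IC50 and maximal inhibition derived from curves; means of three independent experiments, each in duplicate.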

[11] = target: T3, N-arachidonyl glycine receptor (Homo sapiens); test: Agonist activity at Prolink1-tagged human GPR18 receptor expressed in CHO cells assessed as effect on induction of beta-arrestin recruitment after 90 mins in presence of 3 to 20 uM […] antagonist 2-(3-(6-(4-chlorophenoxy)hexyloxy)benzylidene)-6,7-dihydro-2H-imidazo[2,1-b][1,3]thiazin-3(5H)-one by beta-galactosidase based topcount luminescence analysis; type: cell-based; settings: filed as agonist
[12] = target: T3, N-arachidonyl glycine receptor (Homo sapiens); test: Agonist activity at Prolink1-tagged human GPR18 receptor expressed in CHO cells assessed as increase in beta-arrestin recruitment at 1 uM in presence of THC at lower concentrations after 90 mins by beta-galactosidase based topcount luminescence analysis; type: cell-based; settings: filed as agonist
In short: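 GPR18-CHO β-arrestin recruitment assay. Fixed agonist at 1 μM combined with a THC concentration–response series. Means of three independent experiments in duplicate.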

[13] = target: T3, N-arachidonyl glycine receptor (Homo sapiens); test: Agonist activity at Prolink1-tagged human GPR18 receptor expressed in CHO cells assessed as induction of beta-arrestin recruitment after 90 mins in presence of 3 uM THC by beta-galactosidase based topcount luminescence analysis; type: cell-based
In short: (§3)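 β-Arrestin recruitment in CHO cells expressing human GPR18. Agonist concentration–response curves recorded in the presence of fixed Δ9-THC (3 μM or 10 μM). Means of three independent experiments, each in duplicate.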

[14] = target: T3, N-arachidonyl glycine receptor (Homo sapiens); test: Agonist activity at Prolink1-tagged human GPR18 receptor expressed in CHO cells assessed as induction of beta-arrestin recruitment after 90 mins in presence of 10 uM THC by beta-galactosidase based topcount luminescence analysis relative to control; type: cell-based; in short: as §3

Compound | EC50 [1] [µM] | IC50 [2] [µM] | EC50 [3] [µM] | Activity [4] [%] | IC50 [5] [µM] | Activity [6] [%] | inhibition [7] [%] | Activity [8] | Activity [9] | inhibition [10] [%] | Activity [11] | Activity [12] | Activity [13] | inhibition [14] | Activity ([4]; filed as agonist) [%]
Cn1c(=O)c2c(nc3n2CCCCN3CCc2c[nH]c3ccccc23)n(C)c1=O | > 10 | > 10 | – | – | – | – | – | – | – | – | – | – | – | – | –
CCN1CCCn2c1nc1c2c(=O)n(C)c(=O)n1C | > 10 | > 10 | > 10 | 2 | > 10 | -16 | 17 | – | – | – | – | – | – | – | –
CCCCC/C=C\C/C=C\C/C=C\C/C=C\CCCC(=O)NCC(=O)O [ARACHIDONOYL GLYCINE] | – | – | > 10 | – | > 10 | – | – | – | – | – | – | – | – | – | –
Cn1c(=O)c2c(nc3n2CCN3c2ccc(O)cc2)n(C)c1=O | > 10 | > 10 | > 10 | 22 | > 10 | 13 | – | – | – | – | – | – | – | – | –
COc1ccc(CCN2CCCn3c2nc2c3c(=O)n(C)c(=O)n2C)cc1 | > 10 | > 10 | > 10 | -2 | > 10 | -6 | – | – | – | – | – | – | – | – | –
COc1ccc(CCN2CCCn3c2nc2c3c(=O)n(C)c(=O)n2C)cc1OC | > 10 | > 10 | > 10 | -39 | > 10 | 15 | 32 | – | – | – | – | – | – | – | –
Cn1c(=O)c2c(nc3n2CCCN3CCc2ccccc2)n(C)c1=O | > 10 | > 10 | > 10 | 2 | > 10 | 16 | -10 | – | – | – | – | – | – | – | –
Cn1c(=O)c2c(nc3n2CCN3CCc2c[nH]c3ccccc23)n(C)c1=O | > 10 | > 10 | – | – | – | – | – | – | – | – | – | – | – | – | –
C=C(C)[C@@H]1CCC(C)=C[C@H]1c1c(O)cc(O)cc1CCCCC | > 10 | > 10 | > 10 | – | > 10 | 7 | 33 | – | – | – | – | – | – | – | –
CCCn1c(=O)c2c(nc3n2CCCN3CCc2c[nH]c3ccccc23)n(CCC)c1=O | > 10 | > 10 | > 10 | -12 | > 10 | – | -4 | – | – | – | – | – | – | – | –
Cn1c(=O)c2c(nc3n2CCCN3Cc2ccc(Cl)cc2)n(C)c1=O | > 10 | > 10 | > 10 | 6 | > 10 | -9 | 1 | – | – | – | – | – | – | – | –
CCCCN1CCCn2c1nc1c2c(=O)n(C)c(=O)n1C | > 10 | > 10 | > 10 | 26 | > 10 | -4 | 34 | – | – | – | – | – | – | – | –
Cn1c(=O)c2c(nc3n2CCCN3CCc2ccc(Cl)cc2)n(C)c1=O | > 10 | > 10 | > 10 | 14 | > 10 | 10 | – | – | – | – | – | – | – | – | –
CCN(CC)CCN1CCCn2c1nc1c2c(=O)n(C)c(=O)n1C | > 10 | > 10 | > 10 | 39 | > 10 | 4 | -3 | – | – | – | – | – | – | – | –
CCCCCc1cc(O)c2c(c1)OC(C)(C)[C@@H]1CCC(C)=C[C@@H]21 [DRONABINOL] | > 10 | – | – | – | – | -4 | – | – | – | – | – | – | – | – | –
Cn1c(=O)c2c(nc3n2CCCN3CCc2c[nH]c3ccccc23)n(C)c1=O | > 10 | > 10 | 0.562 | – | – | -5 | 20 | inactive | inactive | 65 | Active | Active | inactive | inactive | –
CCCCCN1CCCn2c1nc1c2c(=O)n(C)c(=O)n1C | > 10 | > 10 | > 10 | -1 | > 10 | 10 | – | – | – | – | – | – | – | – | –
COCCN1CCCn2c1nc1c2c(=O)n(C)c(=O)n1C | > 10 | > 10 | > 10 | – | > 10 | 18 | -4 | – | – | – | – | – | – | – | 40
